Compound activity from PubChem.
MEX-5 binding: C. elegans MEX-5 TCR-2 RNA binding activity; Q9XUB2; MEX-5/FITC-TCR2 RNA binding, fluorescence polarization; hits give low values; activity score (negative = inhibition of binding), % at 10 µM; 300,000 compounds, 0.38% hits; AID 1832;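 active = inhibition past about -25% in most replicates, and total fluorescence under double the plate's negative control median, limit read from the data; inconclusive = replicates evenly split on the limit, or fluorescence at least double controls; inactive = too little inhibition in most replicates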
T cell HTS: modulates CD8 T cell binding to vesicles. response (vesicle binding), % at 7 µM. 2C CD8+ T cell-vesicle binding, flow cytometry; hits give low values. 330,000 compounds, 0.068% hits. AID 2052;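 active = response, share of CD8 T cells binding vesicles, and their 90th percentile fluorescence all below set limits, cut at about 80% in these data, passing the limit was not always enough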;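 also: values below 100% mean blocked vesicle binding to the CD8+ T cells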
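Test system: purified 2C TCR transgenic mouse naive CD8+ T cells. Probe or stimulus: QL9-peptide-loaded Drosophila micro-vesicles bearing Ld, ICAM-1 and B7-1. Incubation: binding step 1.5 h, 37 °C, antibody labelling 20 min, ice. Measured by: flow cytometry of vesicle-bound cells.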
Keap1 Nrf2 FP: Keap1-Nrf2 (human) interaction inhibition. Q14145. Keap1 Kelch-Nrf2 peptide fluorescence polarization, 1536-well. inhibition, % at 9.4 µM. 340,000 compounds, 0.15% hits. AID 504523; in the data active = inhibition above about 12%; inconclusive = no clear call, values can overlap the other calls; inactive = below about 7.3%;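 also: human Keap1 Kelch domain with fluorescein labeled Nrf2 9mer peptide probe; higher means more block of Keap1 binding to Nrf2 peptide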
LANA DNA inh: inhibitors of KSHV LANA C-terminal domain DNA binding; MBP-C-LANA/FAM-LBS DNA binding, fluorescence polarization; inhibition, % at 9 µM; 340,000 compounds, 0.078% hits;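 active = highest replicate inhibition at or above 60% at 9 µM, even if other replicates fall short; inactive = all replicates below 60% inhibition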
EBV gp42 block: inhibitors of Epstein-Barr virus glycoprotein 42 | Q1HVG2 | inhibition, % (tested at 21.74 µM) | AID 1085 | 220,000 compounds, 0.42% hits | Fluorescence polarization binding assay, mP read-out; in the data active = inhibition above about 50%
GRK2 inh: inhibitors of human GRK2 displacing RNA aptamer; P25098; bead flow cytometry, FAM-aptamer displacement from GRK2; inhibition of aptamer binding, % at 10 µM; 330,000 compounds, 0.59% hits;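 active = inhibition of aptamer binding above 40%, roughly 3 SD of noise, on plates passing a quality check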;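 also: median bead fluorescence of bound FAM aptamer so fluorescent compounds give negative values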
Target sequence (P25098 whole entry, looked up): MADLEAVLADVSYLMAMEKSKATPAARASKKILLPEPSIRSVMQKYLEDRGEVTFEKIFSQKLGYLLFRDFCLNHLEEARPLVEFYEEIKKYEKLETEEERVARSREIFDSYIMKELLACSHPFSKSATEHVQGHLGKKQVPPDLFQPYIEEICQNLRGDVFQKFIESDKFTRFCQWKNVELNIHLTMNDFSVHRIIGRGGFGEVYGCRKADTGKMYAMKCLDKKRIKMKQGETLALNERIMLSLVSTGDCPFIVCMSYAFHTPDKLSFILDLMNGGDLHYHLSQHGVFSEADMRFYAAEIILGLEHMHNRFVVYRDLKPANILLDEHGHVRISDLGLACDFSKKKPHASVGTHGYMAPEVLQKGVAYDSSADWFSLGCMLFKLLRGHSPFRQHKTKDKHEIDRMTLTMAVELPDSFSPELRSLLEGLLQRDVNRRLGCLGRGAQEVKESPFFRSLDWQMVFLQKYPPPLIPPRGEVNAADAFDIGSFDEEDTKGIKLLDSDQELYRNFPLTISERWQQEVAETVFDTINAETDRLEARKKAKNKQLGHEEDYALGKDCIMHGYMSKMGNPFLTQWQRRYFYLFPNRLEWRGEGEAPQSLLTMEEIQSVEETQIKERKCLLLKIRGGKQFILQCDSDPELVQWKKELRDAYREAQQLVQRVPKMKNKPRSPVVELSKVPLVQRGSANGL
Each line names hits and unclear results; the compound was inactive in the other large screens. Sampled rows, rich in hits. Any-hit rate of the full collection: about 1.3%.

O=C(Nc1ccc2ccccc2n1)c1ccccc1Cl	none (no result: EBV gp42 block)
Cc1ccc(N2C(=O)c3cccc4c(N5CCN(C)CC5)ccc(c34)C2=O)c2cccnc12	MEX-5 binding -58, EBV gp42 block 159 (no result: Keap1 Nrf2 FP, LANA DNA inh)
Cc1ccc2c(c1C)-c1c(ccc(C)c1C)C(=O)C2=O	none (no result: MEX-5 binding, T cell HTS, EBV gp42 block, GRK2 inh)
Cn1c(=O)n(CC(N)=O)c2ccccc21	none
Cc1ncc(/C=C2\C(=O)Nc3ccccc32)[nH]1	MEX-5 binding -40 (no result: Keap1 Nrf2 FP, LANA DNA inh)
Cc1ccc(-n2c(-c3cccc(C)c3)n[nH]c2=S)cc1	none
O=C(Cn1cc(C(F)(F)F)cc(Cl)c1=O)NCCc1ccccc1	none
COc1ccc2c(c1OC)C(=O)OC2	none
CN(C)C1=NC(=O)/C(=C/c2ccc(-c3ccc(S(N)(=O)=O)cc3)o2)S1	MEX-5 binding -28.6 (no result: Keap1 Nrf2 FP, LANA DNA inh, EBV gp42 block)
CCCc1nnc2c(N(C)S(=O)(=O)c3ccccc3)nc3ccccc3n12	none
CC1CN(c2nc3ccccc3nc2C(C#N)C(=O)NCc2ccc3c(c2)OCO3)CC(C)O1 (stereo unspecified)	EBV gp42 block 70.7
Cc1nc2ccc(CN(C)c3ccc(C(=O)N[C@@H](CCC(=O)O)C(=O)O)s3)cc2c(=O)[nH]1	GRK2 inh 53.0 (no result: Keap1 Nrf2 FP, LANA DNA inh, EBV gp42 block)
CN(Cc1cn(C)nc1-c1ccccc1F)C1CCOC1 (stereo unspecified)	none
O=C(NNC(=O)c1ccc2ccccc2c1O)c1ccccc1Cl	MEX-5 binding -56
Cc1cccc(NC(=O)COC(=O)c2cccc3c2C(=O)c2ccccc2C3=O)c1C	none
Cc1ccc(S(=O)(=O)N2CCOCC2)cc1C(=O)N1CCOCC1	none
Cc1ccccc1Cn1c(-c2ccc(=O)[nH]c2)nc2ccccc21	none (no result: EBV gp42 block)
CCCCC1=CC2=CC(=O)C(C)(OC(=O)CC)C(=O)C2=CO1 (stereo unspecified)	none (no result: EBV gp42 block)
CCOc1ccc(NC(=O)c2sccc2-n2cccc2)cc1	none
Cn1cc(/C=C2\SC(=S)N(NC(=O)c3cccc(Cl)c3)C2=O)c2ccccc21	EBV gp42 block 165 (no result: MEX-5 binding, T cell HTS, GRK2 inh)
C(=N\Nc1nc2ccccc2[nH]1)/c1ccccn1	MEX-5 binding -42.0 (no result: T cell HTS, GRK2 inh)
COc1ccc(N2CCN(C(=O)COC(=O)CNC(=O)c3ccc(C)cc3)CC2)cc1	none (no result: EBV gp42 block)
Cc1nc2nc(-c3cccs3)cn2nc1C	EBV gp42 block 68
COc1ccc(-c2nc(CS(=O)CC(=O)NCc3cccnc3)c(C)o2)cc1 (stereo unspecified)	EBV gp42 block 136
CCOC(=O)CCCNC(=O)COC(=O)[C@@H]1CCCN1S(=O)(=O)c1ccc(Cl)cc1	none
Cc1c(OCC(=O)N2CCC(C(=O)O)CC2)ccc2c1oc(=O)c1ccccc12	none (no result: EBV gp42 block)
COc1ccc(-n2c(N)c(C#N)c3ccc([N+](=O)[O-])cc3c2=O)cc1	EBV gp42 block 52
CC(=O)c1ccc(Nc2c3c(nc4ccccc24)CCCC3)cc1	EBV gp42 block 85.5
COc1cc2ccccc2cc1C(=O)O	none
C=CCN1C(=O)N/C(=C/c2ccccc2OCC(=O)Nc2ccc(F)cc2)C1=O	none
O=C1CCC(=O)c2oc3ccccc3c2N1	none
O=C(O)c1ccc(/C=C/C(=O)c2ccc3c(c2)OCCCO3)cc1	none (no result: EBV gp42 block)
COc1ccccc1C(=O)Nc1ccnn1C1CCN(C(C)CSC)CC1 (stereo unspecified)	MEX-5 binding -26 (no result: EBV gp42 block)
O=C1N=C(N2C=CC(=C3C=CNC=C3)C=C2)/C(=C/N=NC(=O)c2ccccc2O)S1	MEX-5 binding -46 (no result: EBV gp42 block)
COc1ccc(N(CC(=O)NC2CC3CCC2C3)S(=O)(=O)c2ccccc2)cc1Cl (stereo unspecified)	none (no result: EBV gp42 block)
Cc1ccc2oc(=O)c(/C=C(\O)CC(C)C)nc2c1	MEX-5 binding inconclusive
COc1ccc2c(c1)c1nc3ccccc3nc1n2Cc1ccc(OC(C)C)c(OC)c1	MEX-5 binding -73, EBV gp42 block 80
COC(=O)C1CCN(C(=O)c2cc(-c3ccco3)nc3ccccc23)CC1	GRK2 inh 76.0 (no result: MEX-5 binding, EBV gp42 block)
Cc1ccc(NC(=O)COC(=O)CCc2c[nH]c3ccccc23)c(C)c1	T cell HTS 0.0 (no result: MEX-5 binding, EBV gp42 block)
COc1cc2c(cc1OC)-c1c(OC)c(OC)cc3ccnc(c13)C2=O	MEX-5 binding -57.3
Cc1ccc(N2C(=O)c3cccc4c([N+](=O)[O-])ccc(c34)C2=O)c2cccnc12	none
COc1ccc(N/C=C/C(=O)c2ccc3c(c2)OCO3)cc1OC	MEX-5 binding -34.1
Cc1ccccc1C1=N/C(=C/c2cccs2)C(=O)O1	MEX-5 binding -27.5
CCN(CC)S(=O)(=O)c1ccc2c3c(cccc13)C(=O)N2	T cell HTS 0.0
Cc1cc(NC(=O)c2ccc([N+](=O)[O-])cc2Cl)ccc1NC(=O)c1ccco1	none
O=c1[nH]c(Nc2ccccc2)cc2ccccc12	EBV gp42 block 72
CC1(OC(=O)C2CCCC2)C(=O)C=C2C=C(c3ccsc3)OC=C2C1=O (stereo unspecified)	LANA DNA inh 77.7
COc1cc(CN2CCN(c3cccc(C)c3C)CC2)cc(OC)c1O	EBV gp42 block 111
OC(Cn1nnc2ccccc21)Cn1c(C(F)(F)F)nc2ccccc21 (stereo unspecified)	none
Cc1ccc(/C=C2\Oc3c(ccc(O)c3CN3CCN(CCO)CC3)C2=O)cc1	MEX-5 binding -32
COCCN(CCOC)Cc1c(O)ccc2c1O/C(=C\c1ccco1)C2=O	MEX-5 binding inconclusive, LANA DNA inh 65 (no result: EBV gp42 block)
Cc1nc2cc(Cl)c(Cl)cc2nc1C	none
C=C1c2cc(OC)ccc2NC(=O)N1CC	EBV gp42 block 51.7
O=C(CN1C(=O)/C(=C/c2ccco2)SC1=S)NC1CCS(=O)(=O)C1 (stereo unspecified)	GRK2 inh 45 (no result: EBV gp42 block)
Cc1ccsc1C1CC(=O)Nc2ccccc2S1 (stereo unspecified)	none
Cc1[nH][nH]c(=O)c1C(c1ccc(-c2ccccc2C(=O)O)o1)c1c(C)[nH][nH]c1=O	MEX-5 binding -35.0
Cc1noc(/C=C/N(C)C)c1S(=O)(=O)N1CCCC(C(=O)NC(C)c2ccccc2)C1 (stereo unspecified)	none
COc1cc(/C=N/NC(=O)c2ccccc2)ccc1O	none
CCn1cc(C(=O)NCc2ccccn2)c(=O)c2cc(S(=O)(=O)N3CCCCC3)ccc21	MEX-5 binding -71.9, EBV gp42 block 110.7 (no result: T cell HTS, Keap1 Nrf2 FP, LANA DNA inh, GRK2 inh)
CCOCCCNC(=O)/C(C#N)=C/c1cc(Br)c(O)c(Br)c1	none (no result: T cell HTS, GRK2 inh)
